Experimental findings from ChEMBL document CHEMBL1255290, “Characterization of a novel human immunodeficiency virus type 1 protease inhibitor, A-790742” (Antimicrob Agents Chemother, 2008) are described below.

Assay [1] relates to Human immunodeficiency virus 1. The experiment in a line: Antiviral activity against HIV1 clone3 infected in HEK293 cells harboring A-790742-selected protease L33F, K45I, V82L, and I84V mutation assessed as reduction in viral replication by luciferase reporter gene assay relative to wild type HIV1 pNL4-3. It is filed as functional. In a few lines: (§1)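 Single-cycle assay: HEK-293 cells were cotransfected with luciferase-reporter HIV-1 protease clones plus a VSV-G expression vector. After 4 h, cells were replated at 2 × 10⁴/well over serial inhibitor dilutions in triplicate. Pseudovirus collected at 48 h infected fresh HEK-293 (10⁴/well). Luciferase read 48 h later gave % inhibition versus untreated and EC50. Fold change against WT pNL4-3-Luc (clones 1-4) or RF-Luc (clone 5) is the mean of three experiments.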
A general note: A reporter such as luciferase makes a cellular process visible.

Assay [2] has as its system Human immunodeficiency virus 1. In words: Antiviral activity against HIV1 pNL4-3 infected in human MT4 cells derived from 21 viral passages with 2000 nM A-790742 harboring protease L23I, L33F, K45I, A71A/V, V77I, V82L, I84V mutation assessed as reduction in viral cytopathogenicity treated 1 hr post infection measured 5 days post infection by MTT assay relative to wild type HIV1 pNL4-3. The class given is functional. A digest of the protocol:
(§2)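 Selection: MT-4 cells infected with parental pNL4-3 or RF (MOI 0.003, 2 h), then passaged under rising selecting drug whenever supernatant p24 (ELISA) exceeded 10 ng/ml. Passage viruses titred by TCID50 (Spearman-Karber). Assay: 10^6 MT-4 cells infected at MOI 0.003 for 1 h, washed, and seeded at 10^4 cells/well with eight serial dilutions, triplicate, 0.5% DMSO final. Day-5 MTT read-out; EC50 fold-change versus parental wild type.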
Background: Cytopathic effects are the visible damage that an infection or toxin causes in cultured cells.

The subject of assay [3] is Human immunodeficiency virus 1. The experiment in a line: Antiviral activity against HIV1 P13 infected in human MT4 cells derived from viral passages with A-790742 harboring protease M46I, L63P, A71V, and V82G mutation assessed as reduction in viral cytopathogenicity treated 1 hr post infection measured 5 days post infection by MTT assay relative to wild type HIV1 RF. It is filed as functional. In a few lines: (§3)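 For the assay, 10⁶ MT-4 cells were infected at MOI 0.003, washed after 1 h, and plated at 10⁴ cells/well with eight serial compound dilutions in triplicate (0.5% DMSO final). MTT cytopathic read-out at day 5; EC50 from dose-response fitting.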

Assay [4] has as its system Human immunodeficiency virus 1. The experiment in a line: Antiviral activity against HIV1 clone2 infected in HEK293 cells harboring A-790742-selected protease V82L mutation assessed as reduction in viral replication by luciferase reporter gene assay relative to wild type HIV1 pNL4-3. The class given is functional. A digest of the protocol:
as §1

For assay [5], the system named is Human immunodeficiency virus 1. The experiment in a line: Antiviral activity against HIV1 pNL4-3 infected in human MT4 cells derived from 5 viral passages with 12 nM A-790742 harboring protease I84V mutation assessed as reduction in viral cytopathogenicity treated 1 hr post infection measured 5 days post infection by MTT assay relative to wild type HIV1 pNL4-3. The class given is functional. In a few lines: as §2

Assay [6] concerns Human immunodeficiency virus 1. In words: Antiviral activity against HIV1 P15 infected in human MT4 cells derived from viral passages with A-790742 harboring protease L33L/F, K45I, V82L, and I84V mutation assessed as reduction in viral cytopathogenicity treated 1 hr post infection measured 5 days post infection by MTT assay relative to wild type HIV1 pNL4-3. It is filed as functional. In a few lines: as §3

For assay [7], the system named is Human immunodeficiency virus 1. The experiment in a line: Antiviral activity against HIV1 P21 infected in human MT4 cells derived from viral passages with A-790742 harboring protease L23I, L33F, K45I, A71A/V, V77I, V82L, and I84V mutation assessed as reduction in viral cytopathogenicity treated 1 hr post infection measured 5 days post infection by MTT assay relative to wild type HIV1 pNL4-3. The class given is functional. In a few lines: as §3

In assay [8] the test system is Human immunodeficiency virus 1. The experiment in a line: Antiviral activity against HIV1 isolate 13 infected in human MT4 cells obtained from protease inhibitor-resistant patient harboring protease L10I, K14R, L33F, E34Q, R41K, K45R, M46I, I50V, K55R, L63P, A71V, G73T, V77I, V82A, L90M, I93L mutation derived from viral passages with Lopinavir assessed as reduction in viral cytopathogenicity treated 1 hr post infection measured 5 days post infection by …. The class given is functional.

Assay [9] concerns Human immunodeficiency virus 1. In words: Antiviral activity against HIV1 pNL4-3 infected in human MT4 cells derived from 9 viral passages with 80 nM A-790742 harboring protease V82V/L and I84V mutation assessed as reduction in viral cytopathogenicity treated 1 hr post infection measured 5 days post infection by MTT assay relative to wild type HIV1 pNL4-3. The class given is functional. A digest of the protocol:
as §2

Assay [10] concerns Human immunodeficiency virus 1. The experiment in a line: Antiviral activity against HIV1 RF infected in human MT4 cells derived from 15 viral passages with 500 nM A-790742 harboring protease M46I, L63P, A71V, V82G mutation assessed as reduction in viral cytopathogenicity treated 1 hr post infection measured 5 days post infection by MTT assay relative to wild type HIV1 RF. It is filed as functional. In a few lines:
as §2

Assay [11] relates to Human immunodeficiency virus 1. In words: Antiviral activity against HIV1 pNL4-3 infected in human MT4 cells derived from 10 viral passages with 140 nM A-790742 harboring protease V82V/L and I84V mutation assessed as reduction in viral cytopathogenicity treated 1 hr post infection measured 5 days post infection by MTT assay relative to wild type HIV1 pNL4-3. It is filed as functional. A digest of the protocol:
as §2

Assay [12] has as its system Human immunodeficiency virus 1. The experiment in a line: Antiviral activity against HIV1 pNL4-3 infected in human MT4 cells derived from 15 viral passages with 560 nM A-790742 harboring protease L33L/F, K45I, V82L, I84V mutation assessed as reduction in viral cytopathogenicity treated 1 hr post infection measured 5 days post infection by MTT assay relative to wild type HIV1 pNL4-3. It is filed as functional. A digest of the protocol:
as §2

The subject of assay [13] is Human immunodeficiency virus 1. In words: Antiviral activity against wild-type HIV1 pNL4-3 infected in human MT4 cells assessed as reduction in viral cytopathogenicity treated 1 hr post infection measured 5 days post infection in presence of 50% human serum by MTT assay. The class given is functional, organism-based. Particulars: Human immunodeficiency virus 1, pNL4-3, MT4.

The test system of assay [14] is Human immunodeficiency virus 1. In words: Antiviral activity against HIV1 pNL4-3 infected in human MT4 cells derived from 6 viral passages with 16 nM A-790742 harboring protease I84V mutation assessed as reduction in viral cytopathogenicity treated 1 hr post infection measured 5 days post infection by MTT assay relative to wild type HIV1 pNL4-3. The class given is functional. A digest of the protocol: as §2

Assay [15] relates to Human immunodeficiency virus 1. In words: Antiviral activity against wild-type HIV1 RF infected in human MT4 cells assessed as reduction in viral cytopathogenicity treated 1 hr post infection measured 5 days post infection in absence of human serum by MTT assay. It is filed as functional, organism-based. Conditions: Human immunodeficiency virus 1, RF. A digest of the protocol: as §3

The subject of assay [16] is Human immunodeficiency virus 1. The experiment in a line: Antiviral activity against HIV1 RF infected in human MT4 cells derived from 6 viral passages with 16 nM A-790742 harboring wild-type protease assessed as reduction in viral cytopathogenicity treated 1 hr post infection measured 5 days post infection by MTT assay relative to wild type HIV1 RF. It is filed as functional. In a few lines: as §2

In assay [17] the test system is Human immunodeficiency virus 1. The experiment in a line: Antiviral activity against HIV1 isolate 9 infected in human MT4 cells obtained from protease inhibitor-resistant patient harboring protease L10I, I15I/V, K20R, L33F, E35D, M36I, N37D, R41K, K43I, M46I, I54V, I62V, L63P, A71T, I72T, V82A, I84V, L90M, I93L mutation derived from viral passages with Lopinavir assessed as reduction in viral cytopathogenicity treated 1 hr post infection measured 5 days …. The class given is functional.

Assay [18] has as its system Human immunodeficiency virus 1. The experiment in a line: Antiviral activity against HIV1 isolate 3 infected in human MT4 cells obtained from protease inhibitor-resistant patient harboring protease L10I, E35D, N37D, […], I54V, L63P, A71V, T74P, I84V, L90M, I93L mutation derived from viral passages with Lopinavir assessed as reduction in viral cytopathogenicity treated 1 hr post infection measured 5 days post infection by MTT assay relative to wild type …. The class given is functional.

Assay [19] deals with Human immunodeficiency virus 1. The experiment in a line: Antiviral activity against HIV1 pNL4-3 infected in human MT4 cells derived from 7 viral passages with 32 nM A-790742 harboring protease I84V mutation assessed as reduction in viral cytopathogenicity treated 1 hr post infection measured 5 days post infection by MTT assay relative to wild type HIV1 pNL4-3. The class given is functional. In a few lines:
as §2

For assay [20], the system named is Human immunodeficiency virus 1. In words: Antiviral activity against HIV1 A17 infected in human MT4 cells harboring protease L10F, V32I, M46I, I47V, Q58E, and I84V mutation derived from viral passages with Lopinavir assessed as reduction in viral cytopathogenicity treated 1 hr post infection measured 5 days post infection by MTT assay. It is filed as functional, organism-based. Conditions: Human immunodeficiency virus 1, A17, MT4. In a few lines: as §3

The EC50 is the concentration needed to bring the measured effect to its halfway point. For the molecule `COC(=O)N[C@H](C(=O)N[C@H](Cc1ccc(-c2ccccn2)cc1)C[C@H](O)[C@H](Cc1ccccc1)NC(=O)[C@@H](N1CCN(Cc2cccc(C(C)(C)O)n2)C1=O)C(C)(C)C)C(C)(C)C`, the “Ratio EC50” value is recorded as 23 in assay [1]; 666.7 in assay [2]; 72 in assay [3]; 22 in assay [4]; 4 in [5]; 29 in assay [6]. The “Ratio EC50” value in assay [7] is on record as greater than 2500; in assay [8], 2; in [9], 26.7; in assay [10], 100; in [11], 46.7; in assay [12] it was 186.7. For the same molecule, the “Ratio EC50” value in assay [14] was found to be 5.3; in assay [16] it was 3.2; in [17] it was 6; in assay [18] it was 33; in [19], 10.7. The 50% effective concentration (EC50) was 20 nM in assay [13], 5 nM in assay [15] and 10 nM in assay [20].
